According to PubChem BioAssay:
Results filed as inconclusive are left out.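 Rule for the calls, unless noted: active = RAM network inhibition above 8.4% in each of two replicates, 3 SD over the compound average; inconclusive = above 8.4% inhibition in only one replicate; inactive = 8.4% inhibition or less in each replicate.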

What was measured:
[1] = OD615 S. cerevisiae growth inhibition, permissive medium, pilot counter-assay, permissive growth control for S. cerevisiae lifespan shortening project (AID 705;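 active = growth inhibition above 25% in both replicates, a cutoff set 3 SD above the mean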); details: OD615, 24 h, at 10 µM, hits give high values
Outline: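 assay system = Saccharomyces cerevisiae strain carrying genetically modified DeaD replicative-lifespan system | technique = absorbance (optical density) at 615 nm | buffer or medium = permissive raffinose/galactose medium | timing = cells pre-grown 4 h, then 24 h compound exposure, 30 °C humidified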

[2] = Restrictive medium S. cerevisiae growth inhibition, OD615, pilot screen of yeast lifespan reduction project, restrictive growth control (AID 706;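 active = growth inhibition above a set limit, 3 SD over mean compound inhibition, in both replicates, cut at about 43% in these data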;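 note: modified DeaD lifespan yeast strain shifted to restrictive glucose medium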); details: OD615, 48 h, at 10 µM, hits give high values
Outline: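 System: modified S. cerevisiae. Buffer or medium: CSMM-D glucose medium. Incubation: 4 h pre-growth plus 48 h compound exposure, 30 °C. Detection: absorbance (optical density) measured at 615 nm.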

[3] = viability gain of MRP-1-high H69AR cells under doxorubicin, pilot screen, MRP-1 activator project, CellTiter-Glo, duplicate (AID 807;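 active = viability increase at or above a cutoff of the median across tested compounds plus 3 SD, cut at about 8.5% in these data, passing the limit was not always enough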;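 note: compound pretreatment 18-22 h then 72 h combined with doxorubicin; 0% = doxorubicin alone and 100% = vehicle without doxorubicin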); details: H69AR viability with doxorubicin, CellTiter-Glo luminescence; at 10 µM; hits give high values
[4] = growth suppression of beta-catenin knockout HCT116, pilot screen, human colon tumor cells (AID 823;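 active = cell viability at or below a set limit in both duplicate runs, the limit being the all-compound median minus 4 SD, cut at about 23% in these data, passing the limit was not always enough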;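 note: 0% = wells killed by 20 µM Hyamine and 100% = untreated DMSO cell wells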); details: CellTiter-Glo, 60 h, at 10 µM, hits give low values
[5] = growth suppression of PTEN-deleted HCT116, pilot screen, cell-based, HCT116 clonal line, CellTiter-Glo (AID 824;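 active = viability at or below 27.92% in each of two runs, the all-compound median minus 4 SD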;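 note: 0% = 20 µM Hyamine control and 100% = vehicle cell control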); details: 60 h, at 10 µM, hits give low values
[6] = inhibitors of the yeast RAM network, pilot screen, dse1pr::URA3 reporter, 5-FOA selection (AID 869;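 active = inhibition over a set limit, the all-compound mean plus 3 SD, in both replicate runs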;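 note: 0% = DMSO wells with no growth and 100% = 10 µM 1-NA-PP1 with full growth; RAM network block rescues cells from 5-FOA so hits raise OD615 growth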); details: S. cerevisiae dse1pr::URA3 5-FOA growth, OD615, 2 d; at 10 µM; hits give high values; strain carries analog-sensitive mutant Cbk1 kinase
[7] = RAM signaling pathway blockade in yeast – S. cerevisiae, Pdr1DBD-CYC8 efflux-inhibited sensitized strain, primary screen (AID 1298);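 note: 0% = DMSO untreated cells without growth and 100% = 10 µM 1-NA-PP1 full growth; higher means more yeast growth rescued from 5-FOA killing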; details: S. cerevisiae cbk1-as DSE1-URA3 strain, 5-FOA growth OD615, 2 d; at 50 µM; hits give high values

CN(C)S(=O)(=O)c1ccc(C(=O)Nc2ccccn2)cc1
inactive: growth inhibition [1] -10.3% | growth inhibition [2] -19.3% | viability increase [3] -0.7% | viability [4] 96.6% | viability [5] 89.2% | inhibition [6] 1.31% | RAM network inhibition [7] -1.36%

CC(=O)C(Sc1ccc2nnc(-c3ccc(F)cc3)n2n1)C(C)=O
inactive: growth inhibition [1] 2.49% | growth inhibition [2] 26.7% | viability increase [3] -3.38% | viability [4] 91% | viability [5] 86.3% | inhibition [6] -0.355% | RAM network inhibition [7] 7.13%

Cc1ccc(NC(=O)c2cc(NC(=O)C3CC=CCC3C(=O)O)ccc2N2CCOCC2)cc1 (stereo not given)
inactive: growth inhibition [1] -11.6% | growth inhibition [2] -5.87% | viability increase [3] -3.64% | viability [4] 97.3% | viability [5] 95.1% | inhibition [6] 1.23% | RAM network inhibition [7] 2.82%

Cc1sc(NC(=O)CCCC(=O)O)c(C#N)c1C
inactive: growth inhibition [1] -0.59% | growth inhibition [2] 16.8% | viability increase [3] -1.9% | viability [4] 99.4% | viability [5] 99% | inhibition [6] 1.27% | RAM network inhibition [7] 3.31%

CCn1cc(C(=O)NCCCN2CCC(C)CC2)c2cc(OC)c(OC)cc2c1=O
inactive: growth inhibition [1] -7.74% | growth inhibition [2] 6.7% | viability increase [3] -3.47% | viability [4] 99.3% | viability [5] 92% | inhibition [6] 1.77% | RAM network inhibition [7] 1.99%

Cc1nnc2ccc(N3CCN(C(=O)c4ccccc4)CC3)nn12
inactive: growth inhibition [1] -4.49% | growth inhibition [2] 5.48% | viability increase [3] 0.13% | viability [4] 98.9% | viability [5] 95.2% | inhibition [6] 1.42% | RAM network inhibition [7] 2.92%

Cc1ccn2c(-c3csc(NCc4ccco4)n3)c(C)nc2c1
inactive: growth inhibition [1] -1.21% | growth inhibition [2] 2.84% | viability increase [3] -4.37% | viability [4] 66.6% | viability [5] 71.8% | inhibition [6] 3.51% | RAM network inhibition [7] 3.65%

COC(=O)c1cc(OC)c(OC)cc1N=CC1=C(O)CC(C)(C)CC1=O
inactive: growth inhibition [1] -14.9% | growth inhibition [2] -8.12% | viability increase [3] -0.98% | viability [4] 99.5% | viability [5] 94.1% | inhibition [6] 1.6% | RAM network inhibition [7] 3.12%

CN1CCN(CCCNC(=O)c2cc3c(=O)n(C)c4ccccc4c3s2)CC1
inactive: growth inhibition [1] 0.78% | growth inhibition [2] -4.68% | viability increase [3] -7.62% | viability [4] 53.1% | viability [5] 45.6% | inhibition [6] 0.835% | RAM network inhibition [7] 1.14%

Cc1ccccc1C(=O)N1CCC(C(=O)Nc2cccc(F)c2)CC1
inactive: growth inhibition [1] -7.2% | growth inhibition [2] -1.04% | viability increase [3] -0.02% | viability [4] 98.1% | viability [5] 82.7% | inhibition [6] 1.3% | RAM network inhibition [7] 3.22%

Cc1nn(Cc2ccccc2)c(N)c1C#N
inactive: growth inhibition [1] -2.69% | growth inhibition [2] 1.22% | viability increase [3] 0.68% | viability [4] 107% | viability [5] 98.3% | inhibition [6] 1.58% | RAM network inhibition [7] 5.62%

O=C(O)CCC(=O)N1CCc2cc(S(=O)(=O)N3CCN(c4ccc(F)cc4)CC3)ccc21
inactive: growth inhibition [1] -4.08% | growth inhibition [2] 6.97% | viability increase [3] -1.31% | viability [4] 97.4% | viability [5] 99% | inhibition [6] 1.94% | RAM network inhibition [7] 4.17%

CCOc1ccc(NC(=O)CSc2nnc(Cn3c(=O)sc4ccccc43)n2C)cc1
inactive: growth inhibition [1] -5.25% | growth inhibition [2] -0.055% | viability increase [3] -2.49% | viability [4] 98% | viability [5] 103% | inhibition [6] 0.83% | RAM network inhibition [7] 7.78%

Cc1nn(C)c(C)c1S(=O)(=O)N(CC(=O)Nc1ccccn1)c1ccc(C(C)C)cc1
inactive: growth inhibition [1] -2.97% | growth inhibition [2] -15.5% | viability increase [3] -1.21% | viability [4] 80.1% | viability [5] 82.2% | inhibition [6] 2% | RAM network inhibition [7] -0.48%

O=C(NCCOC(=O)c1ccncc1)c1ccccc1
inactive: growth inhibition [1] -0.685% | growth inhibition [2] -1.32% | viability increase [3] -0.4% | viability [4] 99.2% | viability [5] 99.7% | inhibition [6] 1.27% | RAM network inhibition [7] 3.05%

Cc1ccc(-n2nnc3c(=O)n(CC(=O)NCc4ccco4)cnc32)cc1
inactive: growth inhibition [1] -7.22% | growth inhibition [2] 2.02% | viability increase [3] -4.35% | viability [4] 67.6% | viability [5] 63.4% | inhibition [6] 3.36% | RAM network inhibition [7] 7.68%

CCOC(=O)c1cnc2c(C#N)c(C)nn2c1-c1ccccc1
inactive: growth inhibition [1] -5.3% | growth inhibition [2] 0.945% | viability increase [3] -0.99% | viability [4] 94% | viability [5] 92.7% | inhibition [6] 1.69% | RAM network inhibition [7] 3.66%

COc1ccc(N(CC(=O)Nc2ccc3c(c2)OCCO3)S(=O)(=O)c2c(C)nn(C)c2C)cc1
inactive: growth inhibition [1] -9.27% | growth inhibition [2] -19.9% | viability increase [3] -2.36% | viability [4] 99.4% | viability [5] 95.9% | inhibition [6] 0.73% | RAM network inhibition [7] 4.15%

CCOc1ccccc1NC(=O)N1CCCC1C(=O)Nc1ccc(-n2cnnn2)c(C)c1 (stereo not given)
inactive: growth inhibition [1] -11.3% | growth inhibition [2] -16.2% | viability increase [3] 0.16% | viability [4] 102% | viability [5] 97.9% | inhibition [6] 1.86% | RAM network inhibition [7] 2.1%

CCn1cc(S(=O)(=O)CC(=O)Nc2ccc(C)cc2)c2ccccc21
inactive: growth inhibition [1] 0.74% | growth inhibition [2] -4.11% | viability increase [3] -0.58% | viability [4] 92.7% | viability [5] 93% | inhibition [6] 1.61% | RAM network inhibition [7] 2.02%

Fc1ccc(C2CC(c3ccccc3)Nc3ncnn32)cc1 (stereo not given)
inactive: growth inhibition [1] -10.3% | growth inhibition [2] -3.12% | viability increase [3] -0.63% | viability [4] 93.5% | viability [5] 98.1% | inhibition [6] 1.04% | RAM network inhibition [7] 1.19%

CC(C)N(Cc1ccccc1)C(=O)c1cnc2n(c1=O)CCS2
inactive: growth inhibition [1] -1.66% | growth inhibition [2] -28.5% | viability increase [3] -2.84% | viability [4] 105% | viability [5] 98.1% | inhibition [6] 1.28% | RAM network inhibition [7] 1.59%

Cc1ccc(-c2nc(CS(=O)(=O)CC(=O)N3CC(C)CC(C)C3)c(C)o2)cc1 (stereo not given)
inactive: growth inhibition [1] 0.15% | growth inhibition [2] 4.4% | viability increase [3] -2.57% | viability [4] 58% | viability [5] 72.8% | inhibition [6] 1.93% | RAM network inhibition [7] 3.8%

Cc1ccc2ccc(S(=O)(=O)n3nc(C)cc3C)cc2c1
inactive: growth inhibition [1] -6.58% | growth inhibition [2] 2.99% | viability increase [3] -1.12% | viability [4] 84.9% | viability [5] 81.2% | inhibition [6] 2.06% | RAM network inhibition [7] 5.5%

CC1CC(C)CN(C(=O)CSc2nnc(-c3ccc(Cl)s3)o2)C1 (stereo not given)
inactive: growth inhibition [1] -4.71% | growth inhibition [2] -6.08% | viability increase [3] 2.04% | viability [4] 96.5% | viability [5] 92.4% | inhibition [6] 0.75% | RAM network inhibition [7] 2.52%

O=C(NCCN1C(=O)C2C3C=CC(C3)C2C1=O)Nc1ccccc1O (stereo not given)
inactive: growth inhibition [1] -6.45% | growth inhibition [2] -1.21% | viability increase [3] -1.45% | viability [4] 106% | viability [5] 106% | inhibition [6] 1.5% | RAM network inhibition [7] 4.02%

O=C(NCCN1C(=O)C2C3C=CC(C3)C2C1=O)Nc1ccccc1 (stereo not given)
inactive: growth inhibition [1] -8.45% | growth inhibition [2] 1.35% | viability increase [3] 0.28% | viability [4] 102% | viability [5] 93.2% | inhibition [6] 0.71% | RAM network inhibition [7] -0.05%

O=C1c2ccccc2NC(c2ccccc2)N1c1ccc(O)cc1 (stereo not given)
inactive: growth inhibition [1] -0.23% | growth inhibition [2] 1.65% | viability increase [3] -3.15% | viability [4] 87.1% | viability [5] 90.8% | inhibition [6] 1.19% | RAM network inhibition [7] 1.89%

CC(=O)c1ccc(NC(=O)CN2C(=O)COc3ccc(Cl)cc32)cc1
inactive: growth inhibition [1] -16.9% | growth inhibition [2] -13.2% | viability increase [3] -2.36% | viability [4] 84% | viability [5] 79.2% | inhibition [6] 2.46% | RAM network inhibition [7] 5.11%

CCOC(=O)c1ccc(NC(=O)CN2C(=O)CSC2=O)cc1
inactive: growth inhibition [1] -1.29% | growth inhibition [2] -0.27% | viability increase [3] 1.63% | viability [4] 95.7% | viability [5] 103% | inhibition [6] 3.08% | RAM network inhibition [7] 4.03%

CCn1c(=NC(=O)c2ccc(N3C(=O)CCC3=O)cc2)sc2c(OC)ccc(OC)c21
inactive: growth inhibition [1] -5.79% | growth inhibition [2] -11.5% | viability increase [3] -0.73% | viability [4] 97.9% | viability [5] 92.7% | inhibition [6] 1.86% | RAM network inhibition [7] 8.5%

Cc1ccc(S(=O)(=O)N2CCN(C(=O)CN3CCCC3)C2)cc1
inactive: growth inhibition [1] -15.1% | growth inhibition [2] -11.2% | viability increase [3] -0.87% | viability [4] 92.4% | viability [5] 100% | inhibition [6] 1.62% | RAM network inhibition [7] 8.99%

O=C(OCN1C(=O)c2ccccc2C1=O)c1ccco1
inactive: growth inhibition [1] -3.8% | growth inhibition [2] 0.045% | viability increase [3] -2.17% | viability [4] 96.7% | viability [5] 93.3% | inhibition [6] 3.23% | RAM network inhibition [7] 3.35%

CCCCN1C(=O)C2C(c3ccc(OC)cc3O)NC(CC(C)C)(C(=O)O)C2C1=O (stereo not given)
inactive: growth inhibition [1] -7.45% | growth inhibition [2] -8.79% | viability increase [3] 0.44% | viability [4] 97.7% | viability [5] 92.7% | inhibition [6] 0.895% | RAM network inhibition [7] 0.99%

COc1ccc(NC(=O)N(CCCN2CCOCC2)Cc2cccnc2)c(OC)c1
inactive: growth inhibition [1] -7.71% | growth inhibition [2] -3.92% | viability increase [3] -1.79% | viability [4] 100% | viability [5] 103% | inhibition [6] 1.03% | RAM network inhibition [7] 1.81%
